Assay results gathered from unrelated publications.
Compare with care: the assays were run in different laboratories.
Observed: cell growth or viability

CCN1CCN(c2ccc(Nc3cc(N(C)C(=O)Nc4c(Cl)c(OC)cc(OC)c4Cl)ncn3)cc2)CC1
IC50 (RT-112; ATP luminescence; 96 h): 0.0117 µM

Nc1c2c(nc3ccccc13)CCCC2O (centres unmarked)
IC50 (HN-6; 72 h): > 20 µM

Nc1ccn([C@@H]2O[C@H](CO)[C@@H](O)C2(F)F)c(=O)n1
IC50 (Panc 02.03; MTT; 72 h): 0.38 µM

CCCCC/C=C\C/C=C\C/C=C\C/C=C\CCCC(=O)C(F)(F)F
IC50 (MEL-JUSO; MTS; 72 h): 22.8 µM

O=C1NCCc2[nH]c(-c3ccncc3)cc21
IC50 (LOX IMVI): 3.58 µM

CCN1C(=O)N(c2c(F)c(OC)cc(OC)c2F)Cc2cnc3[nH]c(CN4CCOCC4)cc3c21
IC50 (KATO III; ATP luminescence; 96 h): 0.00148 µM

NCCc1ccc(O)c(O)c1
IC50 (HN-6; 72 h): > 20 µM

COc1cc(O)c2c(c1)C(=O)c1cc(C)cc(O)c1C2=O
IC50 (HK-2; MTT; 24 h): > 500 µM

CC(C)(C=O)Cc1cc(C(C)(C)C)c(O)c(C(C)(C)C)c1
IC50 (HN-6; 72 h): > 20 µM

CC(C)(C)C1=CC(=NNC(=O)C2CCCCC2)C=C(C(C)(C)C)C1=O
IC50 (human Fibroblast; resazurin; 24 h): > 100 µM

CC1(C)[C@@H](O)CC[C@]2(C)[C@H]3C(=O)C=C4[C@@H]5C[C@@](C)(C(=O)O)CC[C@]5(C)CC[C@@]4(C)[C@]3(C)CC[C@@H]12
IC50 (SGC-7901; MTT; 48 h): 10.2 µM

O=C(O)CCCc1ccccc1
IC50 (BCPAP; MTT; 72 h): > 50 µM

O=C(CNC(=O)c1cccc2ccccc12)Nc1ccccc1Oc1ccccc1
IC50 (SK-N-DZ): 0.237 µM

COc1cc(Nc2nccc(-c3cnn4nc(OC)ccc34)n2)cc(C(F)(F)F)c1
IC50 (RERF-LC-Ad2; ATP luminescence): 0.36 µM

COc1cccc2c1C(=O)c1c(O)c3c(c(O)c1C2=O)C[C@@](O)(C(=O)CO)C[C@@H]3O[C@H]1C[C@H](N)[C@H](O)[C@H](C)O1
IC50 (A2058; WST-1; 72 h): 0.04 µM

O=C(NCCc1c[nH]c2ccccc12)C(=O)c1c[nH]c2ccc(Br)cc12
IC50 (C4-2; MTT): > 100 µM

C=C(C)C(=O)Nc1ccc(-c2c(-c3ccc(Oc4nccc(C)n4)c(F)c3)c3c(N)ncnc3n2C)cc1
IC50 (RT-112; ATP luminescence; 96 h): 0.212 µM

COc1ccc2[nH]cc(C(=O)C(=O)CCCc3c[nH]c4ccccc34)c2c1
IC50 (C4-2; MTT): > 100 µM

O=C(O)c1cc(O)c2c(c1)C(=O)c1cccc(O)c1C2=O
IC50 (HK-2; MTT; 24 h): 210 µM

COC(=O)CN=c1scc(-c2ccccc2)n1-c1ccccc1[N+](=O)[O-]
IC50 (Panc 02.03; MTT; 72 h): > 100 µM

CC(C)=CCC[C@](C)(O)[C@H]1CC[C@]2(C)[C@@H]1[C@H](O)C[C@@H]1[C@@]3(C)CC[C@H](O[C@@H]4O[C@H](CO)[C@@H](O)[C@H](O)[C@H]4O[C@@H]4O[C@H](CO)[C@@H](O)[C@H](O)[C@H]4O)C(C)(C)[C@@H]3CC[C@]12C
IC50 (BEAS-2B; MTT; 72 h): > 100 µM

Cc1c[nH]c(/C=C2\C(=O)Nc3ccccc32)c1CCC(=O)O
IC50 (RT-112; MTT; 5 days): 6 µM

O=C1c2cccc(O)c2C(=O)c2c(O)cc(CO)cc21
IC50 (HK-2; MTT; 24 h): > 500 µM

COc1ccc(CCN(C)CCc2ccc(OC)c(OC)c2)cc1OC
IC50 (HN-6; 72 h): > 20 µM

CCOc1ccc(C(=O)NN=C2C=C(C(C)(C)C)C(=O)C(C(C)(C)C)=C2)cc1
IC50 (human Fibroblast; resazurin; 24 h): > 100 µM

Nc1ccc(Cl)c[n+]1[Pt-2]([Cl])([Cl])[n+]1cc(Cl)ccc1N
IC50 (BEAS-2B; MTT; 48 h): 6.33 µM

CC(C)C[C@H](NC(=O)[C@H](Cc1ccccc1)NC(=O)c1cnccn1)B(O)O
IC50 (A2058; ATP luminescence): 0.013 µM

COc1cccc(Oc2ccccc2NC(=O)CNC(=O)c2cccc3ccccc23)c1
IC50 (SK-N-DZ): 0.288 µM

C(=C\c1c[nH]c2ccccc12)/c1ccc2ccccc2n1
IC50 (MDA-MB-468; MTT): 11 µM

COc1ccc2c(C(=O)C(=O)NCCc3c[nH]c4ccccc34)c[nH]c2c1
IC50 (C4-2; MTT): > 100 µM

Nc1ncnc2c1ncn2[C@@H]1O[C@H](CO)[C@@H](O)[C@@H]1O
IC50 (HN-6; 72 h): > 20 µM

CCCCCCNC(=O)n1cc(F)c(=O)[nH]c1=O
IC50 (C6; MTT; 72 h): 7 µM

O=C1Nc2ccc(Cl)cc2[C@@](C#CC2CC2)(C(F)(F)F)O1
IC50 (HN-6; 72 h): 18.7 µM

Cc1ccc(C(=O)Nc2ccc(Oc3cc4cnn(C)c4cc3-c3cn[nH]c3)c(F)c2)c(=O)n1-c1ccc(F)cc1
IC50 (KATO III; ATP luminescence): 0.354 µM

Clc1ccc2c(c1)N=C(N1CCNCC1)c1ccccc1N2
IC50 (HN-6; 72 h): > 20 µM

COc1ccc2[nH]cc(S(C)(=O)=Nc3cc(OC)c(OC)c(OC)c3)c2c1 (centres unmarked)
IC50 (C4-2; MTT; 48 h): > 40 µM

CC(C)C(=O)SCCCCCCC(=O)Nc1nc(-c2ccccc2)cs1
IC50 (HN-6; 72 h): 5.9 µM

CC1(C)CC[C@]2(C(=O)O)CC[C@]3(C)C(=CC[C@@H]4[C@@]5(C)CC[C@H](O)C(C)(C)[C@@H]5CC[C@]43C)[C@@H]2C1
IC50 (SGC-7901; MTT; 48 h): 52.7 µM
